ChEMBL document CHEMBL2163197, “Synthesis and antimitotic and tubulin interaction profiles of novel pinacol derivatives of podophyllotoxins” (2012)
Counter-ions that a name gives are not always drawn. The source made the active and inactive calls. The calls are words filed in the database; no cut-off is given here.

Assays:
A549 [1] = assay: Cell cycle arrest in human A549 cells assessed as accumulation at G2/M phase at 0.001 to 100 uM after 20 hrs by propidium iodide staining-based flow cytometry; format: functional
Procedure, shortened: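 A-549 cells (180 000 per mL) incubated 20 h with ligands from 1 nM to 100 μM, with untreated and DMSO vehicle controls. Cells fixed in 70% ethanol, RNase-treated and stained with propidium iodide. DNA content read by flow cytometry to give percent of cells in each cycle phase. Lowest concentration giving G2/M arrest recorded.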

HT-29 = assay: Growth inhibition of human HT-29 cells after 72 hrs by SRB assay; format: functional; settings: HT-29, 72 h
Procedure, shortened: (§1)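 Cell lines kept in RPMI with 10% FCS, 2 mM L-glutamine, penicillin/streptomycin at 37 °C, 5% CO2. Exposure 72 h to 10 concentrations from 10 to 0.0026 μg/mL. Cells fixed in 1% glutaraldehyde, stained with 0.4% SRB for 30 min, dye extracted in 10 mM Trizma base, absorbance read at 490 nm. GI50 from triplicate dose-response cultures by NCI algorithm; mean ± SD of three independent experiments.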

A549 [2] = assay: Antimitotic activity in human A549 cells assessed as induction of microtubule depolymerization at 0.05 to 100 uM after 20 hrs by Hoechst 33342 staining-based fluorescence microscopy; format: functional, cell-based
Procedure, shortened: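 A-549 lung carcinoma cells plated at 150 000 cells/ml on coverslips, cultured overnight, then exposed to ligands or DMSO vehicle (residual DMSO <0.5%). Cells permeabilised with Triton X100, fixed in 3.7% formaldehyde, stained with DM1A anti-α-tubulin and FITC secondary, chromatin stained with 1 μg/mL Hoechst 33342. Examined by epifluorescence microscopy. Methods state 24 h exposure; legend states 20 h.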

SK-BR-3 = assay: Growth inhibition of human SKBR3 cells after 72 hrs by SRB assay; format: functional; settings: SK-BR-3, 72 h; procedure, shortened: as §1
A549 [3] = assay: Growth inhibition of human A549 cells after 72 hrs by SRB assay; format: functional; settings: A549, 72 h; procedure, shortened: as §1
Bos taurus [4] = species: Bos taurus; assay: Displacement of MTC from bovine brain tubulin colchicine binding site at 20 uM by fluorometric assay
Procedure, shortened: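 Calf brain tubulin 10 μM with 10 μM MTC in 10 mM sodium phosphate, 0.1 mM GTP, pH 7.0, with 20 μM ligand. Excitation at 350 nm. Fluorescence emission spectra recorded and the decrease relative to tubulin-bound MTC taken as displacement from the colchicine site.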

Bos taurus [5] = species: Bos taurus; assay: Inhibition of bovine brain tubulin polymerization at 1 uM after 30 mins by spectrophotometric analysis

Row | Compound | Activity (A549 [1]) | GI50 (HT-29) | Activity (A549 [2]) | GI50 (SK-BR-3) | GI50 (A549 [3]) | Activity (Bos taurus [4]) | inhibition (Bos taurus [5])
1 | COc1cc([C@@H]2c3cc4c(cc3[C@](O)(C3(O)CCCC3)[C@H]3COC(=O)[C@H]23)OCO4)cc(OC)c1OC | >70% | 451 nM | Active | 439 nM | 444 nM | – | –
2 | COc1cc([C@@H]2c3cc4c(cc3[C@@](O)(C(O)(c3ccccc3)c3ccccc3)[C@H]3COC(=O)[C@H]23)OCO4)cc(OC)c1OC | – | 528 nM | – | 524 nM | 874 nM | – | –
3 | COc1cc([C@@H]2c3cc4c(cc3[C@H](C(C)C)[C@H]3COC(=O)[C@@H]23)OCO4)cc(OC)c1OC | >70% | 83.1 nM | Active | 84.1 nM | 79.5 nM | 35% | 84.5%
4 | COc1cc([C@@H]2c3cc4c(cc3[C@H](O)[C@H]3COC(=O)[C@H]23)OCO4)cc(OC)c1OC [PODOFILOX] | >70% | 12 nM | Active | – | 12 nM | 25% | 7%
5 | COc1cc([C@@H]2c3cc4c(cc3[C@](O)(C3(O)CCSCC3)[C@H]3COC(=O)[C@@H]23)OCO4)cc(OC)c1OC | – | 2620 nM | – | 1780 nM | 3320 nM | – | –
6 | COc1cc([C@@H]2c3cc4c(cc3[C@@]3(OC(C)(C)O[C@H]3C)[C@H]3COC(=O)[C@H]23)OCO4)cc(OC)c1OC | – | 6560 nM | – | 6140 nM | 6020 nM | – | –
7 | COc1cc([C@@H]2c3cc4c(cc3[C@@](O)(C3(O)CCCCC3)[C@H]3COC(=O)[C@H]23)OCO4)cc(OC)c1OC | – | 859 nM | – | 610 nM | 547 nM | – | –
8 | CCC[C@@H](O)[C@@]1(O)c2cc3c(cc2[C@@H](c2cc(OC)c(OC)c(OC)c2)[C@H]2C(=O)OC[C@@H]21)OCO3 | – | 404 nM | – | 288 nM | 279 nM | – | –
9 | COc1cc([C@@H]2c3cc4c(cc3[C@](O)([C@@](C)(O)C(C)C)[C@H]3COC(=O)[C@H]23)OCO4)cc(OC)c1OC | – | 1730 nM | – | 1030 nM | 1150 nM | – | –
10 | COc1cccc2c1C(=O)c1c(O)c3c(c(O)c1C2=O)C[C@@](O)(C(=O)CO)C[C@@H]3O[C@H]1C[C@H](N)[C@H](O)[C@H](C)O1 [DOXORUBICIN HYDROCHLORIDE] | – | 153 nM | – | 65.5 nM | 60.3 nM | – | –
11 | COc1cc([C@@H]2c3cc4c(cc3[C@@]3(OC(C)(C)O[C@@H]3C)[C@H]3COC(=O)[C@H]23)OCO4)cc(OC)c1OC | – | 5230 nM | – | 5870 nM | 6220 nM | – | –
12 | COc1cc([C@@H]2c3cc4c(cc3/C(=C(\c3ccccc3)C(C)C)[C@H]3COC(=O)[C@@H]23)OCO4)cc(OC)c1OC | – | 11400 nM | – | 14300 nM | 6210 nM | – | –
13 | COc1cc([C@@H]2c3cc4c(cc3[C@@](O)(C3(O)CCOCC3)[C@H]3COC(=O)[C@@H]23)OCO4)cc(OC)c1OC | >70% | 15400 nM | Active | 8010 nM | 8920 nM | – | 2.8%
14 | COc1cc([C@@H]2c3cc4c(cc3[C@](O)([C@](O)(c3ccccc3)C(C)C)[C@H]3COC(=O)[C@H]23)OCO4)cc(OC)c1OC | >70% | 159 nM | Active | 148 nM | 139 nM | – | –
15 | COc1ccc([C@@](C)(O)[C@@]2(O)c3cc4c(cc3[C@@H](c3cc(OC)c(OC)c(OC)c3)[C@H]3C(=O)OC[C@@H]32)OCO4)cc1OC | – | 4750 nM | – | 4990 nM | 2620 nM | – | –
16 | COc1cc([C@@H]2c3cc4c(cc3C(=C(C)C)[C@H]3COC(=O)[C@@H]23)OCO4)cc(OC)c1OC | – | 8280 nM | – | 3780 nM | 6440 nM | – | –

Row | Compound | Activity (A549 [1]) | GI50 (HT-29) | Activity (A549 [2]) | GI50 (SK-BR-3) | GI50 (A549 [3]) | Activity (Bos taurus [4]) | inhibition (Bos taurus [5])
17 | COc1cc([C@@H]2c3cc4c(cc3[C@@](O)(C(C)(C)O)[C@H]3COC(=O)[C@H]23)OCO4)cc(OC)c1OC | – | 659 nM | – | 511 nM | 1480 nM | – | –
18 | COc1cc([C@@H]2c3cc4c(cc3[C@](O)(C3(O)C5CCCC3CCC5)[C@H]3COC(=O)[C@H]23)OCO4)cc(OC)c1OC (stereo not given in full) | >70% | 5.14 nM | Active | 7.39 nM | 6.39 nM | – | 45.1%
19 | COc1cc([C@@H]2c3cc4c(cc3[C@@H](O)[C@H]3COC(=O)[C@H]23)OCO4)cc(OC)c1OC [EPIPODOPHYLLOTOXIN] | – | 60 nM | – | – | 60 nM | – | –
20 | COc1cc([C@@H]2c3cc4c(cc3/C(=C(/C)C(C)C)[C@H]3COC(=O)[C@@H]23)OCO4)cc(OC)c1OC | – | 10200 nM | – | 4530 nM | 7700 nM | – | –
21 | C=C1c2cc3c(cc2[C@@H](c2cc(OC)c(OC)c(OC)c2)[C@@H]2C(=O)OC[C@H]12)OCO3 | – | 78.1 nM | – | 66.8 nM | 28.1 nM | – | –
22 | COc1cc([C@@H]2c3cc4c(cc3[C@](O)([C@H](O)C3CC=CCC3)[C@H]3COC(=O)[C@H]23)OCO4)cc(OC)c1OC (stereo not given in full) | – | 2510 nM | – | 2430 nM | 2030 nM | – | –
23 | COc1cc([C@@H]2c3cc4c(cc3[C@](O)(C(C)(C)O)[C@H]3COC(=O)[C@H]23)OCO4)cc(OC)c1OC | – | 598 nM | – | 457 nM | 577 nM | – | –
24 | COc1cc([C@@H]2c3cc4c(cc3[C@](O)(C3(O)CCC3)[C@H]3COC(=O)[C@H]23)OCO4)cc(OC)c1OC | >70% | 198 nM | Active | 219 nM | 191 nM | – | –
25 | COc1cc([C@@H]2c3cc4c(cc3[C@@](O)(C3(O)CCCC3)[C@H]3COC(=O)[C@H]23)OCO4)cc(OC)c1OC | – | 2720 nM | – | 2420 nM | 1690 nM | – | –
26 | COc1cc([C@@H]2c3cc4c(cc3[C@](O)(C3(O)CCCCC3)[C@H]3COC(=O)[C@@H]23)OCO4)cc(OC)c1OC | – | 2900 nM | – | 1250 nM | 3620 nM | – | –
27 | COc1cc([C@@H]2c3cc4c(cc3[C@](O)([C@](C)(O)C(C)C)[C@H]3COC(=O)[C@H]23)OCO4)cc(OC)c1OC | – | 204 nM | – | 181 nM | 254 nM | – | –
28 | COc1cc([C@@H]2c3cc4c(cc3[C@](O)(C3(O)CCOCC3)[C@H]3COC(=O)[C@@H]23)OCO4)cc(OC)c1OC | >70% | 26.8 nM | Active | 25.9 nM | 29 nM | – | 21.1%
29 | COc1cc([C@@H]2c3cc4c(cc3[C@](O)(C(O)(c3ccccc3)c3ccccc3)[C@H]3COC(=O)[C@H]23)OCO4)cc(OC)c1OC | – | 281 nM | – | 313 nM | 376 nM | – | –
30 | COc1cc([C@@H]2c3cc4c(cc3[C@](O)(C3(O)CCCCC3)[C@H]3COC(=O)[C@H]23)OCO4)cc(OC)c1OC | >70% | 97.5 nM | Active | 64.9 nM | 90.8 nM | – | –
31 | COc1cc([C@@H]2c3cc4c(cc3[C@@](O)(C3(O)C5CCCC3CCC5)[C@H]3COC(=O)[C@H]23)OCO4)cc(OC)c1OC (stereo not given in full) | >70% | 6420 nM | Active | 6720 nM | 5680 nM | 15% | 12%
